ChEMBL document CHEMBL1212834, “Pyrido[2,3-b]pyrazines, discovery of TRPV1 antagonists with reduced potential for the formation of reactive metabolites” (Bioorg Med Chem Lett, 2010)
Active and inactive are the calls of the source. No cut-off for these calls is given here.

How the values were obtained:
[1] = AUC (0 to 24 hrs) in rhesus monkey at 1 mg/kg, po; format: ADME, organism-based, Macaca mulatta; set-up: time < 24 hr, dose 1 mg/kg, route oral; conditions: plasma
Method in brief: (§1)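 Oral PK at the dose in the line, given as a suspension in 0.5% methocel. […] Reported as mean ± error.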

[2] = target: T1, Transient receptor potential cation channel subfamily V member 1 (Rattus norvegicus, UniProt O35433); format: functional, tissue-based, Sprague-Dawley, Dorsal root ganglion; conditions: read-out: IC50
T1 sequence (O35433 whole entry): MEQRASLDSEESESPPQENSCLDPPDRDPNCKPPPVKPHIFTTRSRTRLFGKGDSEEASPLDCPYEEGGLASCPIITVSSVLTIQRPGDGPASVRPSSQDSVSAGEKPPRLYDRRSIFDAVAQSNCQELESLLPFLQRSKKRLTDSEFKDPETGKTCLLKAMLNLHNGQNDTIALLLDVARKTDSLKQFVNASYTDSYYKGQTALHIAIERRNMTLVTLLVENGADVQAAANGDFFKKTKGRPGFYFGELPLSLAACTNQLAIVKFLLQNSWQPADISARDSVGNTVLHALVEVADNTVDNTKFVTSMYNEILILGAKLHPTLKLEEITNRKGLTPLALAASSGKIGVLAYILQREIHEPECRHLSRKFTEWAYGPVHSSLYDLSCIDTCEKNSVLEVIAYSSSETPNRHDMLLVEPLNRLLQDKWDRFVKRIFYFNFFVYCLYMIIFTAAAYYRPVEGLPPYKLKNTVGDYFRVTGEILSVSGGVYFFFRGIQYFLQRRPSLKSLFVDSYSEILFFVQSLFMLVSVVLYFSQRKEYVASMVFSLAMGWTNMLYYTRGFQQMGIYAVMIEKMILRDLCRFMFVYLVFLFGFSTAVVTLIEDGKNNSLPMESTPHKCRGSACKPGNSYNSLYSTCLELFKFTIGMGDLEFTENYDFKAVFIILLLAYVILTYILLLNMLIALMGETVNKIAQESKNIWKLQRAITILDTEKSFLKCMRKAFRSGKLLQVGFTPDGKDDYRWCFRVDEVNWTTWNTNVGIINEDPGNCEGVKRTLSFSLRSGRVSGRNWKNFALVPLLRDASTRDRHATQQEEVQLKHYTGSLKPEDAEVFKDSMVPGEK

Rattus norvegicus [3] = assay: Antiinflammatory activity in Sprague-Dawley rat assessed as inhibition of carrageenan-induced thermal hyperalgesia at 1 mg/kg, po administered 3.5 hrs after carrageenan challenge measured after 5 hrs; format: functional
Method in brief: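 Rat carrageenan-induced thermal hyperalgesia. Dosed orally as a suspension in 0.5% methocel; % inhibition reported at each dose.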

Rattus norvegicus [4] = assay: Plasma concentration in Sprague-Dawley rat carrageenan-induced thermal hyperalgesia model at 3 mg/kg, po; format: ADME, organism-based; set-up: dose 3 mg/kg, route oral; conditions: in vivo
Method in brief: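 Rats given compound orally as a suspension in 0.5% methocel in the carrageenan-induced thermal hyperalgesia model. Plasma sampled immediately after the CITH experiment.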

[5] = Half life in rat at 1 mg/kg, iv; format: ADME, organism-based; set-up: dose 1 mg/kg, route intravenous; conditions: in vivo
Method in brief: (§2)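 IV PK at 1 mg/kg, given as a solution in 3:1 PEG300:water. Plasma half-life, clearance and volume of distribution derived.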

[6] = Volume of distribution in rat at 1 mg/kg, iv; format: ADME, organism-based; set-up: dose 1 mg/kg, route intravenous; conditions: in vivo
Method in brief: (§3)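 Intravenous dose of 1 mg/kg given as a solution in 3:1 PEG300:water to rat, dog or rhesus monkey. Plasma PK parameters (T1/2, clearance, Vd) derived.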

[7] = Oral bioavailability in rat at 1 mg/kg; format: ADME, organism-based; conditions: in vivo
Method in brief: (§4)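 Oral bioavailability from a 1 mg/kg po dose (suspension in 0.5% methocel), compared against a 1 mg/kg iv dose (solution in 3:1 PEG300:water).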

[8] = Cmax in rat at 10 mg/kg, po; format: ADME, organism-based; set-up: dose 10 mg/kg, route oral; conditions: in vivo; method in brief: as §1
[9] = AUC (0 to 24 hrs) in rat at 10 mg/kg, po; format: ADME, organism-based; set-up: time < 24 hr, dose 10 mg/kg, route oral; conditions: plasma; method in brief: as §1
[10] = Cmax in rat at 100 mg/kg, po; format: ADME, organism-based; set-up: dose 100 mg/kg, route oral; conditions: in vivo; method in brief: as §1
[11] = AUC (0 to 24 hrs) in rat at 100 mg/kg, po; format: ADME, organism-based; set-up: time < 24 hr, dose 100 mg/kg, route oral; conditions: plasma; method in brief: as §1
[12] = Volume of distribution in dog at 1 mg/kg, iv; format: ADME, organism-based, Canis lupus familiaris; set-up: dose 1 mg/kg, route intravenous; conditions: in vivo; method in brief: as §3
[13] = Cmax in dog at 1 mg/kg, po; format: ADME, organism-based, Canis lupus familiaris; set-up: dose 1 mg/kg, route oral; conditions: in vivo; method in brief: as §1
[14] = Cmax in dog at 10 mg/kg, po; format: ADME, organism-based, Canis lupus familiaris; set-up: dose 10 mg/kg, route oral; conditions: in vivo; method in brief: as §1
[15] = AUC (0 to 24 hrs) in dog at 10 mg/kg, po; format: ADME, organism-based, Canis lupus familiaris; set-up: time < 24 hr, dose 10 mg/kg, route oral; conditions: plasma; method in brief: as §1
[16] = Clearance in rhesus monkey at 1 mg/kg, iv; format: ADME, organism-based, Macaca mulatta; set-up: dose 1 mg/kg, route intravenous; conditions: in vivo; method in brief: as §2
[17] = Volume of distribution in rhesus monkey at 1 mg/kg, iv; format: ADME, organism-based, Macaca mulatta; set-up: dose 1 mg/kg, route intravenous; conditions: in vivo; method in brief: as §3
[18] = Oral bioavailability in rhesus monkey at 1 mg/kg; format: ADME, organism-based, Macaca mulatta; conditions: in vivo; method in brief: as §4
[19] = Cmax in rhesus monkey at 1 mg/kg, po; format: ADME, organism-based, Macaca mulatta; set-up: dose 1 mg/kg, route oral; conditions: in vivo; method in brief: as §1
[20] = Cmax in rat brain of complete Freund's adjuvant-induced inflammation model at 10 mg/kg, po; format: ADME, organism-based; set-up: dose 10 mg/kg, route oral
[21] = target: Voltage-gated inwardly rectifying potassium channel KCNH2 (Homo sapiens, UniProt Q12809); assay: Inhibition of human hERG
Chain of Voltage-gated inwardly rectifying potassium channel KCNH2 (Q12809 whole entry): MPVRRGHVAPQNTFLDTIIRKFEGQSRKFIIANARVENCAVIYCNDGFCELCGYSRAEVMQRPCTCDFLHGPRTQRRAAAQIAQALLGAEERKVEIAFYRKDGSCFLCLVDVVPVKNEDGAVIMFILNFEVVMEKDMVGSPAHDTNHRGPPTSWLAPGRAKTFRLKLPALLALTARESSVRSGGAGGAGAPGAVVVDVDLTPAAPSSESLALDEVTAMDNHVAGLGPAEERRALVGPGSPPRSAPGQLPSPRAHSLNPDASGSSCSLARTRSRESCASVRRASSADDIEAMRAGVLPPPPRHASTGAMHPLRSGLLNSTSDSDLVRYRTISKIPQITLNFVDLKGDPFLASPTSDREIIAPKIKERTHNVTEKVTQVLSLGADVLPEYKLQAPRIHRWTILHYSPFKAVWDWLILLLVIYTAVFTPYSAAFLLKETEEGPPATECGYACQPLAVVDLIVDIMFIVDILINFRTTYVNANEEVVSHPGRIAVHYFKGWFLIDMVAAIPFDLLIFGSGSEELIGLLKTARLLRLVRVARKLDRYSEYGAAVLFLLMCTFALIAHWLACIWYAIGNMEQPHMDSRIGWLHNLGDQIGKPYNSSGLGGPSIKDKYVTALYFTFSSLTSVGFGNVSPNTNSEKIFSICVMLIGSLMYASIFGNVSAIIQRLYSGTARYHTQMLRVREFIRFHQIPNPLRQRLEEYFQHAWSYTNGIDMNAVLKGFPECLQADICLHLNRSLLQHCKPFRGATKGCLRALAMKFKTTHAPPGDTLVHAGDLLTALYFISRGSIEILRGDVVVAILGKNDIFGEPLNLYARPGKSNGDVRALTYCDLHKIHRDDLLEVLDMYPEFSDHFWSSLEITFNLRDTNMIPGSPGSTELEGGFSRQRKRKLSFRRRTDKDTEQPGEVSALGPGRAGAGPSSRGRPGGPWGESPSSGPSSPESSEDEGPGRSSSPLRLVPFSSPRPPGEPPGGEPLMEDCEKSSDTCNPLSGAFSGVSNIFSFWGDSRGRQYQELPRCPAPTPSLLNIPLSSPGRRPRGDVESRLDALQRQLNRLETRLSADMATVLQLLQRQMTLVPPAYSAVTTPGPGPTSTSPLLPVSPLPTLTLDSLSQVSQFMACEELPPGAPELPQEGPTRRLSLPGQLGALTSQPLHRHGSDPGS

[22] = Cmax in rat brain at 10 mg/kg, po; format: ADME, organism-based; set-up: dose 10 mg/kg, route oral
Rattus norvegicus [23] = assay: Antiinflammatory activity in rat assessed as inhibition of complete Freund's adjuvant-induced hind paw edema at 3 mg/kg, po administered 1 day after complete Freund's adjuvant challenge QD for 3 consecutive days measured at 2 hrs post dose on day 1; format: functional
Method in brief: (§5)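 CFA 200 µL injected intraplantar into the left hind paw. From the next day, 1, 3 or 10 mg/kg po once daily for 3 days as a suspension in 0.5% methocel.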

Rattus norvegicus [24] = assay: Antiinflammatory activity in rat assessed as inhibition of complete Freund's adjuvant-induced hind paw edema at 10 mg/kg, po administered 1 day after complete Freund's adjuvant challenge QD for 3 consecutive days measured at 2 hrs post dose on day 1; format: functional; method in brief: as §5
[25] = Plasma concentration in rat complete Freund's adjuvant-induced inflammation model at 3 mg/kg, po QD for 3 consecutive days measured at 2 hrs post dose on day 2; format: ADME, organism-based; set-up: dose 3 mg/kg, route oral
Method in brief: (§6)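 CFA (200 µL) injected intraplantar into left hind paw; next day rats dosed orally once daily for three consecutive days (1, 3 or 10 mg/kg, suspension in 0.5% methocel). Separate cohort: plasma sampled each day 2 h after dosing.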

[26] = Plasma concentration in rat complete Freund's adjuvant-induced inflammation model at 10 mg/kg, po at 2 hrs on second day; format: ADME, organism-based; set-up: dose 10 mg/kg, route oral; method in brief: as §6
[27] = Plasma concentration in rat complete Freund's adjuvant-induced inflammation model at 1 mg/kg, po at 2 hrs on third day; format: ADME, organism-based; set-up: dose 1 mg/kg, route oral; method in brief: as §6
[28] = Plasma concentration in rat complete Freund's adjuvant-induced inflammation model at 3 mg/kg, po at 2 hrs on third day; format: ADME, organism-based; set-up: dose 3 mg/kg, route oral; method in brief: as §6
Rattus norvegicus [29] = assay: Antiinflammatory activity in po dosed rat assessed as inhibition of complete Freund's adjuvant-induced hind paw edema administered 1 day after complete Freund's adjuvant challenge QD for 3 consecutive days measured at 2 hrs post dose on day 1; format: functional, organism-based; method in brief: as §5
Rattus norvegicus [30] = assay: Antiinflammatory activity in rat assessed as inhibition of complete Freund's adjuvant-induced hind paw edema at 1 mg/kg, po administered 1 day after complete Freund's adjuvant challenge QD for 3 consecutive days measured at 24 hrs post dose on day 3; format: functional; method in brief: as §5
Rattus norvegicus [31] = assay: Antiinflammatory activity in rat assessed as inhibition of complete Freund's adjuvant-induced hind paw edema at 3 mg/kg, po administered 1 day after complete Freund's adjuvant challenge QD for 3 consecutive days measured at 24 hrs post dose on day 3; format: functional; method in brief: as §5
Rattus norvegicus [32] = assay: Antiinflammatory activity in rat assessed as inhibition of complete Freund's adjuvant-induced hind paw edema at 10 mg/kg, po administered 1 day after complete Freund's adjuvant challenge QD for 3 consecutive days measured at 24 hrs post dose on day 3; format: functional; method in brief: as §5
Canis familiaris [33] = species: Canis familiaris; assay: Cardiotoxicity in dog assessed as effect on mean arterial pressure at plasma concentration of up to 24 uM; format: toxicity, organism-based, Canis lupus familiaris
Canis familiaris [34] = species: Canis familiaris; assay: Cardiotoxicity in dog assessed as effect on heart rate at plasma concentration of up to 24 uM; format: toxicity, organism-based, Canis lupus familiaris
[35] = target: T1, Transient receptor potential cation channel subfamily V member 1; assay: Antagonist activity at Sprague-Dawley rat dorsal root ganglion TRPV1 assessed as inhibition of pH-induced receptor activation; format: functional, tissue-based
Method in brief: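 Rat TRPV1 activated by low pH (5.0–5.5); inhibition measured and IC50 given as the mean of ≥3 experiments.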

MDCK = assay: Efflux ratio of permeability from basolateral to apical side over apical to basolateral side of MDCK cells; conditions: dog
Rattus norvegicus [36] = assay: Antiinflammatory activity in rat assessed as reversal of complete Freund's adjuvant-induced mechanical hyperalgesia at 1 to 10 mg/kg, po administered 1 day after complete Freund's adjuvant challenge QD for 3 consecutive days measured at 24 hrs post dose on day 2
Rattus norvegicus [37] = assay: Antihyperalgesic activity in rat assessed as inhibition of complete Freund's adjuvant-induced mechanical hyperalgesia measured as differential weight bearing at 1 mg/kg, po administered 1 day after complete Freund's adjuvant challenge QD for 3 consecutive days measured at 2 hrs post dose on day 1

NC(=O)c1cnc(-c2cnc3c(Nc4ccc(C(F)(F)F)cn4)ccnc3n2)c(C(F)(F)F)c1
AUC(0-t) at 24 h [1]: 4.9 µM·h
IC50 [2]: 1.3 nM
inhibition in vivo at 1 mg/kg (Rattus norvegicus [3]): 49%
concentration (Rattus norvegicus [4]): 1090 nM
half-life [5]: 2.3 h
Vd [6]: 4.3 L/kg
bioavailability [7]: 103%
Cmax [8]: 2100 nM
AUC(0-t) at 24 h [9]: 29.9 µM·h
Cmax [10]: 15000 nM
AUC(0-t) at 24 h [11]: 268 µM·h
Vd [12]: 1.3 L/kg
Cmax [13]: 500 nM
Cmax [14]: 5200 nM
AUC(0-t) at 24 h [15]: 68 µM·h
clearance [16]: 2.8 mL/min/kg
Vd [17]: 1 L/kg
bioavailability [18]: 38%
Cmax [19]: 700 nM
Cmax [20]: 300 nM
IC50 [21]: 5900 nM
Cmax [22]: 300 nM
inhibition in vivo at 3 mg/kg (Rattus norvegicus [23]): 65%
inhibition in vivo at 10 mg/kg (Rattus norvegicus [24]): 85%
concentration at 2 h [25]: 1100 nM
concentration at 2 h [26]: 3120 nM
concentration at 2 h [27]: 350 nM
concentration at 2 h [28]: 1280 nM
Activity (Rattus norvegicus [29]): Dose-dependent effect
inhibition in vivo at 1 mg/kg (Rattus norvegicus [30]): 42%
inhibition in vivo at 3 mg/kg (Rattus norvegicus [31]): 64%
inhibition in vivo at 10 mg/kg (Rattus norvegicus [32]): 70%
Activity (Canis familiaris [33]): Non-toxic
Activity (Canis familiaris [34]): Non-toxic
IC50 [35]: 1.3 nM
Ratio (MDCK): 3.1
inhibition (Rattus norvegicus [36]): Active
inhibition in vivo at 1 mg/kg (Rattus norvegicus [37]): 39%
